Assay results: BindingDB's records for doi:10.1016/j.bmcl.2007.10.100 (Columbia University, 2008)
pEC50, pIC50: −log10 of the molar value. Peptide text beside a SMILES is read from it. * marks the point of attachment. Cbz = O=C(OCc1ccccc1)*

Experiments:
[1] = Induction of human IkappaBalpha stabilization in OCI-Ly3 cells by green light emiting IkappaBalpha-fused luciferase reporter gene assay
[2] = Induction of human IkappaBalpha stabilization in OCI-Ly3 cells assessed as ratio of green light emiting IkappaBalpha-fused luciferase expression to red light emiting native luciferase expression
Transcription factor p65 = Transcription factor p65 (Human, UniProt Q04206); experiment: Inhibition of TNF-alpha-stimulated human NF-kappaB p65 RelA subunit nuclear translocation in HUVEC
In short: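 HUVEC (fewer than 8 passages) were seeded at 3,000 cells/well. Compounds were added in 8-point series, either from 10 µM final in media with 0.33% DMSO diluted 1:3, or from 8 µM diluted 1:2. After 3.5 h with compound, cells were stimulated with […] for 30 min. Cells were then fixed, permeabilized, stained with Hoechst and with anti-p65 plus an Alexa 647 secondary, and imaged automatically. IC50 is from curve fitting of one experiment run in triplicate, with BAY 11-7082 as the positive control.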

Chain of Transcription factor p65 (Q04206 whole entry): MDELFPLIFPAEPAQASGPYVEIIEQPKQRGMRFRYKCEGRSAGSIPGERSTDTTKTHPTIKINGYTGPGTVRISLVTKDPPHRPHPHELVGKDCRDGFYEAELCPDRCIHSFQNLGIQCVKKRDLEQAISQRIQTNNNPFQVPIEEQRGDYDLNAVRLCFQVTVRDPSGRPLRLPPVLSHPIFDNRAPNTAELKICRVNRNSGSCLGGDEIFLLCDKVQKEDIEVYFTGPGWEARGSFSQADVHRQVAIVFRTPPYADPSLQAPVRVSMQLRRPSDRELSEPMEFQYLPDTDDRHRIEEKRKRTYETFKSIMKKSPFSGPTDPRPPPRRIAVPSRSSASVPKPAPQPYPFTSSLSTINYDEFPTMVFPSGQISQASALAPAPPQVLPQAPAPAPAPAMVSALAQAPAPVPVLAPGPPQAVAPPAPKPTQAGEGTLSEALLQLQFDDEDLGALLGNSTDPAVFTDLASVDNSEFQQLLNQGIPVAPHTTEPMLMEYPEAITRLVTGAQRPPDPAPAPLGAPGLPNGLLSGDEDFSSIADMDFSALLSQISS

Row | SMILES | pEC50 [1] | pEC50 [2] | pIC50 (Transcription factor p65)
1 | COc1ccc2c(c1)-c1ccc3ccc(C)nc3c1NS2(=O)=O | 5.43 | 5.47 | 5.60
2 | COc1cc(NS(=O)(=O)c2ccc(C)cc2[N+](=O)[O-])c2ncccc2c1 | 5.17 | 5.12 | 5.68
3 | O=S1(=O)Nc2c(ccc3cccnc23)-c2cc(C(F)(F)F)ccc21 | 6.15 | 6.00 | 6.00
4 | O=S1(=O)Nc2c(ccc3cccnc23)-c2cc(F)ccc21 | 5.39 | 4.92 | 5.77
5 | COc1cc2cccnc2c2c1-c1cc(C)ccc1S(=O)(=O)N2 | 5.89 | 5.80 | 5.92
6 | Cc1ccc2ccc3c(c2n1)NS(=O)(=O)c1ccc(O)cc1-3 | 5.10 | 4.96 | 5.00
7 | Cc1ccc2ccc3c(c2n1)NS(=O)(=O)c1ccc(C(F)(F)F)cc1-3 | 5.05 | 5.14 | 5.92
8 | COc1cc(NS(=O)(=O)c2ccc(C)cc2N)c2nc(C)ccc2c1 | 5.03 | 5.52 | 
9 | COc1cc2ccc(C)nc2c2c1-c1cc(C)ccc1S(=O)(=O)N2 | 5.85 | 5.64 | 6.05
10 | COc1cc(NS(=O)(=O)c2ccc(C)cc2[N+](=O)[O-])c2nc(C)ccc2c1 | < 5.00 | < 4.24 | 
11 | COc1ccc2c(c1)-c1ccc3cccnc3c1NS2(=O)=O | 5.89 | 5.85 | 6.00
12 | Cc1ccc2c(c1)-c1ccc3cccnc3c1NS2(=O)=O | 6.30 | 6.10 | 6.22
13 | Cc1ccc(S(=O)(=O)/C=C/C#N)cc1 [BAY-11-7082] |  |  | 5.52
14 | COc1cc(NS(=O)(=O)c2ccc(C)cc2)c2nc(C)ccc2c1 | 4.70 | 4.70 | < 5.00
15 | Cc1cnc2c3c(ccc2c1)-c1ccccc1S(=O)(=O)N3 | 5.15 | 5.00 | 
16 | O=S1(=O)Nc2c(ccc3cccnc23)-c2cc(Cl)ccc21 | 5.96 | 4.96 | 5.96
17 | Cc1ccc2cccc(NS(=O)(=O)c3ccc(C(F)(F)F)cc3[N+](=O)[O-])c2n1 | 5.00 | 5.44 | 5.96
18 | CC(C)C[C@@H](C=O)NC(=O)[C@H](CC(C)C)NC(=O)[C@H](CC(C)C)NC(=O)OCc1ccccc1 [{1-[(S)-(S)-1-((S)-1-Formyl-3-methyl-butylcarbamoyl)-3-methyl-butylcarbamoyl]-3-methyl-butyl}-carbamic acid benzyl ester] (Cbz-Leu-Leu-Leu-aldehyde) | 6.00 | 5.28 | 
19 | COc1cnc2c3c(ccc2c1)-c1ccccc1S(=O)(=O)N3 |  |  | 5.60

Further lines, results first:

Row | pEC50 [1] | pEC50 [2] | pIC50 (Transcription factor p65) | SMILES
20 | 6.00 | < 5.00 | 5.80 | Cc1ccc([N+](=O)[O-])cc1S(=O)(=O)Nc1cccc2cccnc12
21 | 5.10 | 5.10 | 5.55 | Cc1ccc2cccc(NS(=O)(=O)c3ccccc3N)c2n1
22 | 5.23 | 5.17 | 5.96 | O=S(=O)(Nc1cccc2cccnc12)c1ccc(Br)s1
23 | 5.22 | 4.89 | 6.05 | Cc1ccc2cccc(NS(=O)(=O)c3cccc([N+](=O)[O-])c3)c2n1
24 | 4.96 | 4.92 | 5.49 | O=[N+]([O-])c1ccccc1S(=O)(=O)Nc1cccc2cccnc12 [2-nitro-N-quinolin-8-yl-benzenesulfonamide]
25 | 5.85 | 5.68 | 6.00 | Cc1ccc2cccc(NS(=O)(=O)c3ccc(Cl)s3)c2n1
26 | 4.96 | 5.07 | 5.70 | Nc1ccccc1S(=O)(=O)Nc1cccc2cccnc12
27 | 4.77 | 4.70 | < 5.00 | O=S(=O)(Nc1cccc2cccnc12)c1ccccc1 [N-(quinolin-8-yl)benzenesulfonamide]
28 | 5.57 | 5.57 | 5.89 | O=S(=O)(Nc1cccc2cccnc12)c1ccc(Cl)s1
29 | 5.44 | 4.70 | 5.43 | O=[N+]([O-])c1cc(C(F)(F)F)ccc1S(=O)(=O)Nc1cccc2cccnc12
30 | 5.21 | 5.19 | 5.85 | Cc1ccc2cccc(NS(=O)(=O)c3ccc(Br)s3)c2n1
31 | 5.66 | 5.59 | 6.00 | O=S1(=O)Nc2c(ccc3cccnc23)-c2ccccc21 [5H-quinolino[8,7-c][1,2]benzothiazine 6,6-dioxide]
32 | < 4.70 | < 4.24 |  | Cc1ccc2cccc(NS(=O)(=O)c3cc([N+](=O)[O-])ccc3C)c2n1
33 | 5.17 | 5.10 | 5.42 | Cc1ccc2cccc(NS(=O)(=O)c3ccccc3[N+](=O)[O-])c2n1
34 |  |  | 6.00 | COc1ccc(S(=O)(=O)Nc2cccc3ccc(C)nc23)c([N+](=O)[O-])c1
35 | 5.28 | 5.05 | 5.44 | O=S(=O)(Nc1cccc2cccnc12)c1cccs1
36 | 5.40 | 5.40 | 6.00 | COc1cc(NS(=O)(=O)c2ccc(C)cc2N)c2ncccc2c1
37 | 5.19 | 4.77 | 5.82 | O=[N+]([O-])c1ccc(S(=O)(=O)Nc2cccc3cccnc23)cc1
